# Screens deposited in PubChem by several laboratories.
# Shown are actives, neighbours in structure and some others; about 2.5% of the full set was active somewhere.
# TRPC4 block = inhibitors of mouse TRPC4 channel; Q9QUQ5; HEK293 TRPC4beta/mu-opioid, DAMGO-evoked Fluo4 calcium flux; active compounds read low; B-score at 10 µM; actives 0.39% (n = 300,000);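 active = B-score over 3 SD under the library average, no early fluorescence shift, positive overall ratio signal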
# Target sequence (Q9QUQ5 whole entry, looked up): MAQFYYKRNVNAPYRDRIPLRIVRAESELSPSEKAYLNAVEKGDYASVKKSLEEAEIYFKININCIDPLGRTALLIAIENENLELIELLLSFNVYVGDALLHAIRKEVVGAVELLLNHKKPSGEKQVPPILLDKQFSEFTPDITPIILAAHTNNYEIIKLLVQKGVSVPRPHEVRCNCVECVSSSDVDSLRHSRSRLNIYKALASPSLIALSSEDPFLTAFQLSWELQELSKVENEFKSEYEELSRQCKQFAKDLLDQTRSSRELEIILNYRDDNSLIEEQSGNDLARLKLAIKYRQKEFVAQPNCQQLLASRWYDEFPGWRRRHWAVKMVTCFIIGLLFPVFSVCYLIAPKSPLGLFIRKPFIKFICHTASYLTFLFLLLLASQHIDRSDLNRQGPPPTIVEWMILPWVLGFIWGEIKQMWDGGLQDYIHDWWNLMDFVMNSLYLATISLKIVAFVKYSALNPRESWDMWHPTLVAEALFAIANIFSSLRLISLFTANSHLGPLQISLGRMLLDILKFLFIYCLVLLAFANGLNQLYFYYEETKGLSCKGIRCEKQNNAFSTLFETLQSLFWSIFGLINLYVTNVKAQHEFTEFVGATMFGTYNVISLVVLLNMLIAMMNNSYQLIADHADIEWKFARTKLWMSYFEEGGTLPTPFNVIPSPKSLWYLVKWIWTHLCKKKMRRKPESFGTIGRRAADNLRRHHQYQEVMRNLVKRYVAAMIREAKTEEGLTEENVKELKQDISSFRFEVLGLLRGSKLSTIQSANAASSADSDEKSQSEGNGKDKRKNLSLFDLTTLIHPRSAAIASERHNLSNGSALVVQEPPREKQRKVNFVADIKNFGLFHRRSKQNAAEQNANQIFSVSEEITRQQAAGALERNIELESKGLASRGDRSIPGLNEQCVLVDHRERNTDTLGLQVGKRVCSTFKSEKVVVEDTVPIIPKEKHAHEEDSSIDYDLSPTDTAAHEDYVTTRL
#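 Material: HEK293 cells with stable TRPC4beta plus mu-opioid receptor expression / Probe or stimulus: DAMGO in two steps, submaximal then maximal / Compound: single concentration per test compound / Technique: kinetic Fluo4 fluorescence imaging of calcium influx / Read-out: per-well B score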
# TRPC4 potent = allosteric potentiators of mouse TRPC4 channel; Q9QUQ5; B-score at 10 µM; HEK293 TRPC4beta/mu-opioid, DAMGO EC20, Fluo-4 Ca2+ flux; active compounds read high; actives 0.42% (n = 310,000);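 active = B-score of calcium response area above 5 SD of library B-scores, with initial fluorescence ratio within 5 SD of library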;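 note: B-score of integrated fluorescence ratio over time as area under calcium response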
# TRPC6 inhibitor = inhibitors of mouse TRPC6 channel; B-score at 10 µM; HEK293-TRPC6, membrane potential dye, ACh-evoked depolarization; active compounds read low; actives 1.1% (n = 310,000); Q61143;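 active = B-score under library mean minus 3 SD, initial fluorescence not abnormally high, positive integrated signal ratio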;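 note: B-score derived from integrated fluorescence ratio over the kinetic read; more negative B-score means stronger inhibition of depolarization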
# Platelet DG rel = platelet dense granule release activity; human platelet-rich plasma, SFLLRN dense granule ATP release, luminescence; inhibition, %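 (compounds screened at 7.5 µM in platelet-rich plasma)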; actives 0.22% (n = 300,000); AID 1663;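 active = mean replicate score, as percent of positive control, at or above 50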
# TRPC6 activator = activates the mouse TRPC6 cation channel. Q61143. HEK293-TRPC6 membrane potential dye fluorescence; active compounds read high. B-score at 10 µM. actives 0.13% (n = 310,000);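 active = B-score of the integrated fluorescence ratio above library mean plus 3 SD, and starting fluorescence ratio within library mean plus 5 SD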;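 note: higher score means more depolarization so channel activation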
# TRPC4 act = opens the mouse TRPC4 cation channel. Q9QUQ5. HEK293 TRPC4beta/mu-opioid, Fluo4 calcium fluorescence; active compounds read high. B-score at 10 µM. actives 0.49% (n = 310,000). AID 2237;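 active = B-score above 5 SD of library B-scores, and initial fluorescence ratio not above library mean plus 5 SD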;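 note: positive B-score marks a calcium rise read as TRPC4 activation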
#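 System: HEK293 cells stably co-expressing mouse TRPC4beta and mu-opioid receptor; Schedule: Fluo4 dye loading 45 min at room temperature, 110 s recording; Detection: Fluo4 fluorescence, kinetic; Evaluation: B-scored integrated calcium fluorescence ratio; Controls: buffer (low) and maximal DAMGO (high).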
# TRPC4 sel inh 2 = second check of whether TRPC6 inhibitors also affect mouse TRPC4; actives 42% (n = 920); inhibition, % at 10 µM; shares compounds with TRPC6 inhibitor; HEK293 TRPC4/MOR, membrane potential dye fluorescence; channel activated by saturating DAMGO dose;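 active = compounds whose fluorescence signal differed from control wells by over 3 SD, either direction, in both duplicate plates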
# TRPC4 spec = tests whether TRPC6 inhibitors also affect mouse TRPC4. shares compounds with TRPC6 inhibitor. HEK293 TRPC4/mu-opioid, membrane potential fluorescence. activity change, negative = inhibition, % at 10 µM. actives 61% (n = 920). AID 2777;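 active = rise or fall in signal beyond 3 SD of buffer-only wells in both replicate plates, either sign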;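 note: integrated kinetic ratio of fluorescence range over baseline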
# HEK293 MPD ctr 2-1 = second check of TRPC6 inhibitor effects in parental HEK293 cells; shares compounds with TRPC6 inhibitor; parental HEK293 membrane potential dye fluorescence; maximal acetylcholine challenge after compound addition; signal change vs control, % at 10 µM; actives 31% (n = 920); AID 2779;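 active = membrane potential signal moving either way by over 3 SD of the maximum-effect control, in both duplicate plates, meaning non-specific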
# HEK293 MPD ctr-1 = counter-screen for TRPC6 inhibitors: effect in parental HEK293 cells; shares compounds with TRPC6 inhibitor; parental HEK293 membrane potential dye fluorescence; membrane potential signal change, % at 10 µM; actives 60% (n = 920); AID 2780;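 active = membrane potential signal shifting up or down by more than 3 SD of buffer-only wells, on both duplicate plates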
# HEK293 MPD ctr-2 = counter-screen for TRPC6 modulators: effect in parental HEK293 cells | shares compounds with TRPC6 inhibitor | membrane potential dye fluorescence | membrane potential signal change, % at 10 µM | actives 51% (n = 2,400) | AID 488924;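 active = membrane potential signal moves up or down beyond 5 SD from buffer-only wells, on both duplicate plates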
# HEK293 MPD ctr 2-2 = parental HEK293 nonspecific activity of TRPC6 modulators, second screen. inhibition, % at 10 µM. actives 14% (n = 2,400). membrane potential dye fluorescence; after compound, maximal acetylcholine stimulation. shares compounds with TRPC6 inhibitor;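 active = membrane potential signal drops by more than 5 SD from the mean control signal, in both duplicate plates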;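 note: plate controls were acetylcholine ECmax control wells for no effect and buffer only wells for full effect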
# TRPC4/MOR mod = selectivity of TRPC6 modulators against mouse TRPC4; shares compounds with TRPC6 inhibitor; HEK293 TRPC4/mu-opioid, membrane potential fluorescence; percent change from control (negative = decrease, positive = increase), % at 10 µM; actives 69% (n = 2,400); AID 488927;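 active = membrane potential signal moved up or down beyond 5 SD of buffer control wells, in both duplicate plates, actives on both sides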;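 note: plate controls were assay buffer wells for no effect and DAMGO maximal-effect wells for full effect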
# TRPC4/MOR inh 2 = second check of whether TRPC6 modulators also affect mouse TRPC4 | shares compounds with TRPC6 inhibitor | HEK293 TRPC4/mu-opioid, membrane potential dye fluorescence; stimulated with maximal-effect DAMGO | inhibition, % at 10 µM | actives 55% (n = 2,400) | AID 488928;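 active = drop in membrane potential signal beyond 5 SD of the control wells in both duplicate plates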;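 note: TRPC4 counter screen for TRPC6 hits run under conditions tuned for TRPC6 not TRPC4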
# TRPC6 block conf = mouse TRPC6 inhibitor confirmation | shares compounds with TRPC6 inhibitor | HEK293-TRPC6, membrane potential dye, ACh-evoked depolarization | inhibition, % at 10 µM | actives 43% (n = 3,300);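 active = fluorescence ratio falls more than 5 SD below the full-stimulation control mean, in both duplicate runs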;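 note: integrated fluorescence ratio of peak minus minimum over baseline after agonist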
# TRPC6 act conf = confirmation of mouse TRPC6 activators | shares compounds with TRPC6 inhibitor | HEK293-TRPC6 membrane potential dye fluorescence, FDSS | activation, % at 10 µM | actives 11% (n = 2,800) | AID 488961;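 active = ratio signal rise beyond 5 SD above unstimulated control wells' mean, seen in both duplicate runs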;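 note: plate controls were buffer EC0 wells for no effect and acetylcholine ECmax response for full effect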
# The depositor's hits bear a star; i = inactive; / = no result shown.
SMILES,TRPC4 block,TRPC4 potent,TRPC6 inhibitor,Platelet DG rel,TRPC6 activator,TRPC4 act,HEK293 MPD ctr-2,HEK293 MPD ctr 2-2,TRPC4/MOR mod,TRPC4/MOR inh 2,TRPC6 block conf,TRPC6 act conf,others
O=C(CSc1nc(=O)n(Cc2ccccn2)c2c1CCC2)Nc1ccc(F)cc1F,i,i,i,5,i,i,/,/,/,/,/,/,
C/C=C\C=C/C(=O)Nc1cccc(C2=NOC3(C2)C[C@H](C(N)=O)N(C(=O)c2ccc(OC)cc2)C3)c1 (stereo partly specified),i,i,i,0,i,i,/,/,/,/,/,/,
CCOP(=O)(OCC)c1nc(-c2cccc3ccccc23)oc1NCc1ccccc1,i,i,i,1,i,i,/,/,/,/,/,/,
C[C@@H](NC(=O)[C@@H]1Cc2ccccc2CN1)C(=O)Nc1ccc2c(c1)OCO2,i,i,i,6,i,i,/,/,/,/,/,/,
CC1CC(C)CN(C(=O)c2ccc3c(c2NCCO)C(=O)c2ccccc2C3=O)C1 (stereo unspecified),i,i,-7*,7,i,i,-246%*,i,-45%*,80%*,68%*,i,
O=C1CCCC2=C1C(c1cccc(O)c1)c1c(ccc3ncccc13)N2 (stereo unspecified),i,i,i,0,i,i,/,/,/,/,/,/,
Cc1cc(C)c[n+](CC(=O)c2c(C)cc(C)c([N+](=O)[O-])c2C)c1,i,i,i,1,i,i,/,/,/,/,/,/,
CN1C(=O)C(N=Nc2ccccc2C(=O)O)N(C)C1=S (stereo unspecified),i,i,i,-2,20*,i,438%*,i,80%*,i,i,198%*,
COc1cc(CCC(=O)OCC(=O)N(CCC#N)c2ccccc2)cc(OC)c1OC,i,i,-5.4*,1,i,i,i,i,i,i,i,i,
COCC(=O)N(C)c1nnc(-c2cnccn2)s1,i,i,i,-5,i,i,/,/,/,/,/,/,
CN1CCN(C2Cc3cc(F)ccc3Sc3ccc(Cl)cc32)CC1 (stereo unspecified),i,i,-5.3*,5,i,i,i,i,21%*,47%*,48%*,/,
CCn1c(NCc2ccc(N(C)C)cc2)nc2ccccc21,i,i,-5.3*,1,i,i,i,i,-14%*,46%*,i,i,
O=C(O)c1ccccc1-c1ccc(/C=c2\sc3nc4cc(Br)cnc4n3c2=O)o1,i,i,i,5,i,i,/,/,/,/,/,/,
Cc1cc(C)nc(/N=C(\N)Nc2ccc(C)c([N+](=O)[O-])c2)n1,i,i,-5.4*,5,i,i,i,i,-19%*,36%*,i,i,
CCOc1ccccc1NC(=O)C1CCCN(S(=O)(=O)c2ccc(-n3cnnn3)cc2)C1 (stereo unspecified),i,i,i,2,i,i,/,/,/,/,/,/,
Cc1cc(N2CCN(C(=O)c3ccco3)CC2)c2ccccc2n1,i,i,-6.4*,2,i,i,-168%*,i,-29%*,28%*,i,i,
CCC(C)(C)NC(=O)C(c1cccnc1)N(C(=O)c1csnn1)c1ccc(C)cc1 (stereo unspecified),i,i,i,-9,i,i,/,/,/,/,/,/,
COc1ccc(NC(=O)C2CCN(S(=O)(=O)c3ccc(Br)s3)CC2)cc1OC,i,i,i,16,i,i,/,/,/,/,/,/,
CCc1ccc2oc(-c3ccc(OC)cc3)cc(=Nc3c(C)n(C)n(-c4ccccc4)c3=O)c2c1,i,i,-7.8*,7,i,i,/,/,/,/,i,i,TRPC4 sel inh 2=i;TRPC4 spec=-13%*;HEK293 MPD ctr 2-1=i;HEK293 MPD ctr-1=-246%*
CCOC(=O)c1ccc(NC(=S)NCc2ccco2)cc1,i,i,-9.3*,5,i,i,/,/,/,/,i,i,TRPC4 sel inh 2=i;TRPC4 spec=i;HEK293 MPD ctr 2-1=i;HEK293 MPD ctr-1=i
CCNCCOC(c1ccccc1)c1ccccc1,i,i,-5.8*,-7,i,i,142%*,i,27%*,36%*,i,/,
NCCCC(=O)N1c2ccccc2Sc2ccccc21,i,i,-6.9*,13,i,i,/,/,/,/,i,i,TRPC4 sel inh 2=i;TRPC4 spec=i;HEK293 MPD ctr 2-1=i;HEK293 MPD ctr-1=i
CN(C)CCn1c(C(=O)Nc2ccccc2)cc2ccccc21,i,i,-7.8*,-5,i,i,/,/,/,/,i,i,TRPC4 sel inh 2=48%*;TRPC4 spec=-17%*;HEK293 MPD ctr 2-1=i;HEK293 MPD ctr-1=-235%*
